Source: PubChem
A selection: hits, their analogues and other compounds. The true share with any hit is near 1%.
Yeast tox: Inhibitors of S. cerevisiae growth, toxicity; AID 685; growth inhibition, % at 25 µM (by protocol); actives 0.3% (n = 30,000); S. cerevisiae wild-type growth, A595 turbidity, 16 h;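 active = mutant and wild-type yeast strains alike exhibit over 30% growth inhibition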
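Schedule: 16 h growth with compound, 30 °C. System: yeast, wild-type or eIF2Bepsilon-R284H mutant. Doses: one dose, 25 µM compound[…]. Buffer or medium: YPD. Signal: turbidity measured as absorbance at 595 nm. Read-out basis: growth inhibition (%) versus cell controls and blanks.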
eIF2B yeast act: modulators of yeast eIF2B activity; S. cerevisiae eIF2B-epsilon R284H, GCN4-lacZ luminescence; inhibition, % at 25 µM (by protocol); actives 0.91% (n = 27,000); AID 688;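 active = mutant luminescence inhibited past about 50% while wild type luminescence and mutant growth stay under set limits, limit read from the data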
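Assay system: yeast eIF2B-epsilon R284H mutant carrying GCN4–beta-galactosidase fusion / Buffer or medium: YPD / Incubation: 16 h growth with compound at 30 °C, 90 min Beta-Glo step / Detection: Beta-Glo luminescence after Z-buffer lysis, growth by 595 nm absorbance / Read-out: % inhibition of reporter signal and growth versus controls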
Numbers stand for hits; - = inactive; . = no result shown.

SMILES	Yeast tox	eIF2B yeast act
CCOC(=O)c1c(NC(=O)CN(C)C)sc(C(=O)N(CC)CC)c1C	-	-
O=C(c1ccc2c(c1)OCCO2)N1CCN(Cc2ccccc2)CC1	-	-
COc1ccc(CC(=O)Nc2ccc(N3CCN(c4ccc(OC)cc4)CC3)c(C#N)c2)cc1	-	53.3
CCCOc1ccc(N2C(=O)CC(SC(=NCC)Nc3cccc(F)c3)C2=O)cc1 (stereo unspecified)	-	53
CC(=O)C1=C(C)Nc2ncnn2C1c1ccc(Cl)cc1Cl (stereo unspecified)	-	-
CCOC(=O)C1(CC)NC(c2ccco2)C2C(=O)N(C)C(=O)C21 (stereo unspecified)	-	-
c1csc(C(c2nnnn2C2CCCC2)N2CCCC3(CCCCC3)C2)c1 (stereo unspecified)	-	.
CCOC(=O)C1=C(c2ccccc2)N=C2SCC(=O)N2C1c1ccc(OC)c(OC)c1 (stereo unspecified)	-	-
CCC1CCCCN1C(=O)CSc1nnc(-c2cccs2)o1 (stereo unspecified)	-	-
Cc1nnc(-c2cnn(C)c2N)n1Cc1cccc(Cl)c1	-	.
CCc1c(C)nc2cc(-c3cc(OC)cc(OC)c3)nn2c1N1CCN(CCN2CCOCC2)CC1	-	.
O=S(=O)(NCCc1ccccc1F)c1cccc(S(=O)(=O)N2CCOCC2)c1	-	-
CCOc1cc(-c2nc(-c3ccc(C)nc3OCC)no2)cc(OCC)c1OCC	.	56
Fc1ccc(Nc2nc(Oc3ccccc3F)nc(N3CCCC3)n2)cc1	-	.
CCOC(=O)c1sc(NC(=O)CSc2n[nH]c(-c3ccc(Cl)cc3Cl)n2)c(C#N)c1C	-	-
CCOC(=O)C1CCCN(C(=O)c2cc3c(C)nc4ccccc4c3o2)C1 (stereo unspecified)	-	65
CC(=O)Nc1ccc(NC(=O)Oc2ccccc2)cc1	-	-
CCc1ccc(OCC(=O)Nc2ncc3c(n2)CC(C)(C)CC3=O)cc1	-	-
Fc1ccc(-c2cc3nc(-c4ccccc4)cc(N4CCN(CCN5CCOCC5)CC4)n3n2)cc1	31	-
O=c1[nH]c2ccsc2c(=O)n1-c1ccc(F)c(Cl)c1	-	-
c1ccc(SCc2nc(-c3ccccn3)no2)cc1	-	64
COc1ccc(N2C(=O)CC(Sc3nc(C)cc(C)c3C#N)C2=O)cc1 (stereo unspecified)	.	-
O=C(CCl)Nc1cc(-c2ccccc2)nn1-c1ccccc1	59	.
O=C1CC(O)(C(F)(F)F)Oc2c1ccc1ccccc21 (stereo unspecified)	-	-
O=C(CNC(=O)c1cccs1)NCCN1CCN(c2ccccc2F)CC1	-	-
SMILES	Yeast tox	eIF2B yeast act
CCC(=O)Nc1ccc(Nc2ccccc2)cc1	-	-
Cc1cccc(OCCCC(=O)N2CCCc3ccccc32)c1C	-	-
COC(=O)c1ccc2c(=O)n(CCC3=CCCCC3)c(SCC(=O)N3CCCC3)nc2c1	-	-
COc1cccc(NC(=O)Cn2cnc3sc(C)c(S(=O)(=O)N4CCCCC4)c3c2=O)c1	-	-
Nc1nnc(SC2CC(=O)N(c3ccccc3)C2=O)s1 (stereo unspecified)	61.9	-
COCC(=O)Nc1ccc(Nc2ccccc2)cc1	30.6	-
Cn1c(SCC#N)nnc1-c1cnccn1	-	-
Oc1ccccc1-c1cc(-c2ccc3c(c2)OCCO3)n[nH]1	.	51
Cc1cc(N2CCOCC2)n2ncc(-c3ccccc3)c2n1	-	-
Cc1ccc(C2/C(=C(\O)c3c(C)nc4ccccn34)C(=O)C(=O)N2CCCN2CCOCC2)o1 (stereo unspecified)	-	-
O=C(c1ccccc1)N1CCN(C(=O)c2ccncc2)CC1	-	50.5
CC(=O)/C=C(\C)Nc1ccc(-c2cnc(-c3ccccc3)o2)cc1	-	70
COc1ccc(OC)c(C2/C(=C(\O)c3c(C)nc4ccccn34)C(=O)C(=O)N2CCCN(C)C)c1 (stereo unspecified)	-	-
CCOC(=O)c1cnc(SCc2cccc(C)c2)nc1N	-	-
CC1Cc2ccccc2N1C(=O)c1cc2c(=O)n3ccccc3nc2n1C (stereo unspecified)	-	-
COCCCNC(=O)CSC1=Nc2ccccc2C2=NC(CC(=O)NCc3ccccc3)C(=O)N12 (stereo unspecified)	-	-
COC(=O)c1ccccc1NC(=O)CSc1nnc(-c2cccc(NC(C)=O)c2)n1C	-	-
Oc1ccc(Br)cc1-c1cc(-c2ccccc2)n[nH]1	80	-
CCOC(=O)C1(CCSC)NC(c2ccco2)C2C(=O)N(C)C(=O)C21 (stereo unspecified)	-	72.4
CCCC1COC(Cn2cncn2)(c2ccc(C)cc2)O1 (stereo unspecified)	93.4	-
Cc1cc(C)c(Cc2c(C)nc3c(C(=O)NCc4ccco4)cnn3c2C)c(C)c1	-	-
O=C(OCCN=C1NS(=O)(=O)c2ccccc21)C1CC(=O)N(c2ccc3ccccc3c2)C1 (stereo unspecified)	-	-
O=C1CC(N2CCN(c3ccc(F)cc3)CC2)C(=O)N1Cc1cccs1 (stereo unspecified)	-	-
COc1ccc(OC)c(N/C(C)=C/C(=O)c2ccc(C)o2)c1	-	56
C=CCOc1ccc(C2NC(=O)NC(C)=C2C(=O)OC)cc1 (stereo unspecified)	-	-
SMILES	Yeast tox	eIF2B yeast act
CC(=O)Oc1ccc2c(C)cc(=O)oc2c1	-	-
COC(=O)c1cn(C(=O)c2cccs2)c2ccccc12	-	-
Cc1ccc(-c2cc(-c3cccc(F)c3)n[nH]2)c(O)c1	30	.
N#Cc1c(N2CCOCC2)nc(-c2ccco2)c2c1CCCC2	-	57.0
CCOC(=O)c1c(N2C(=O)C3CC(C)=C(C)CC3C2=O)sc(C)c1C (stereo unspecified)	-	-
C=C(C)C(=O)Nc1ccc(OC(F)(F)C(F)F)c(NC(=O)C(=C)C)c1	-	-
CC(C)CC(=O)Nc1ccccc1Oc1ccccc1	-	-
COc1cccc(NC(=O)Cn2c(=O)n(CC3CCCO3)c(=O)c3ccccc32)c1 (stereo unspecified)	-	.
COC(=O)c1cc2c(=O)n3ccccc3nc2n(C)c1=N	32	-
COc1ccc(OCC(=O)Nc2ccc(N3CCOCC3)cc2)cc1	-	-
O=C1CC(O)(C(F)F)Oc2ccc3ccccc3c21 (stereo unspecified)	-	52.7
Cc1cc(C)c(S(=O)(=O)N(C)CC(=O)NC2CCCC2)c(C)c1	-	-
CC1CC(C)CN(C(=O)c2ccccc2Nc2ccc(SC(F)F)cc2)C1 (stereo unspecified)	-	-
Cc1ccc(-c2cc(C(=O)Nc3c(C)n(C)n(-c4ccccc4)c3=O)[nH]n2)c(O)c1	-	.
COc1ccc(-c2cc(-c3ccccc3O)[nH]n2)cc1OC	-	-
Cc1cc(NC(=O)COC(=O)C(Cc2ccccc2)NC(=O)c2ccco2)no1 (stereo unspecified)	-	-
